The record followed here is ChEMBL document CHEMBL4823301, “Synthesis of acyclic nucleoside phosphonates targeting flavin-dependent thymidylate synthase in Mycobacterium tuberculosis” (Bioorg Med Chem, 2021).

The inhibition is how much of the control response was suppressed. One may read the Ki as a dissociation constant, usually derived from enzyme kinetics or from competition with a known ligand. A lower Ki goes with a stronger hold on the target.

Activity calls are given as the source filed them. The calls are words filed in the database; no cut-off is given here.

Test [1] concerns the target T1, Flavin-dependent thymidylate synthase (Mycobacterium tuberculosis) (UniProt P9WG57).
T1 sequence (whole entry): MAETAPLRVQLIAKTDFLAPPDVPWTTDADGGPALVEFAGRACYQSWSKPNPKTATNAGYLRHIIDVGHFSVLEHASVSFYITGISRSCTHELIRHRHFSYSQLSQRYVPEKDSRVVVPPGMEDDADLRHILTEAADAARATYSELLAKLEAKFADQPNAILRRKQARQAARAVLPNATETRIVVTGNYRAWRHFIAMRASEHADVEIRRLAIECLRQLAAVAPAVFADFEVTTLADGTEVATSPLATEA
The test can be described thus: Inhibition of Mycobacterium tuberculosis H37Rv ThyX expressed in Escherichia coli BL21(DE3) using 100 uM dUMP as substrate in presence of FAD cofactor at 200 uM incubated for 10 mins prior to the injection of NADPH and measured upto 20 mins by NADPH oxidase based spectrophotometric analysis relative to control. The following applies: time 30.0 min. The procedure, abridged:
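Mtb ThyX from E. coli BL21(DE3)/pLysS carrying pET24d, purified and stored at −20 °C, with a FAD:ThyX ratio of 1:3. Compound was preincubated 10 min at 25 °C. Injected NADPH started the reaction, and A340 fall was read up to 20 min. Duplicates; % inhibition = (1−Vi/Vo)×100 from initial rates.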

Test [2] has as its target T1, Flavin-dependent thymidylate synthase (Mycobacterium tuberculosis). Kind of test: Inhibition of Mycobacterium tuberculosis H37Rv ThyX expressed in Escherichia coli BL21(DE3) using 10 uM dUMP as substrate in presence of FAD cofactor at 200 uM incubated for 10 mins prior to the injection of NADPH and measured upto 20 mins by NADPH oxidase based spectrophotometric analysis. The following applies: time 30.0 min.

The target is the same in test [3]. The test can be described thus: Inhibition of Mycobacterium tuberculosis H37Rv ThyX expressed in Escherichia coli BL21(DE3) using 100 uM dUMP as substrate in absence of FAD cofactor at 200 uM incubated for 10 mins prior to the injection of NADPH and measured upto 20 mins by NADPH oxidase based spectrophotometric analysis. The following applies: time 30.0 min.
Test [4] in a line: Inhibition of flavin-dependent thymidylate synthetase (unknown origin). The arrangement: species or system Bacteria.

On to `CCCCCCCC(=O)NCC#Cc1ccc2c(=O)[nH]c(=O)n(CC=CCP(=O)(O)O)c2c1`, for which the inhibition in test [1] was 14.9%. In addition, the inhibition entry in test [2] and in test [3] was “inactive” throughout.

For `COc1ccc2c(=O)[nH]c(=O)n(CC=CCP(=O)(O)O)c2c1`, in test [1], the inhibition was 26.4%. The inhibition result in test [2] and in test [3] was “inactive” in each case.

Turning to `CCCCCCCC(=O)NCC#Cc1cn(CC=CCP(=O)(O)O)c(=O)[nH]c1=O`, the inhibition in test [1] came out at 0%. Besides, the inhibition result in test [2] and in test [3] was “inactive” each time.

As to `O=C(Cc1ccccc1)NCC#Cc1ccc2c(=O)[nH]c(=O)n(CC=CCP(=O)(O)O)c2c1`, in test [1], the inhibition stood at 14.7%. Also, the inhibition result in test [2] and in test [3] was “inactive” each time.

`CCCCCCCC(=O)NCC#Cc1ccc2c(c1)c(=O)[nH]c(=O)n2CC=CCP(=O)(O)O`: the inhibition in test [1] is 0%. Also, the inhibition entry in test [2] and in test [3] was “inactive” throughout.

For `CCCCCCNC(=O)NCC#Cc1ccc2c(c1)c(=O)[nH]c(=O)n2CC=CCP(=O)(O)O`, in test [1], the inhibition worked out at 14.9%. Besides, the inhibition entry in test [2] and in test [3] was “inactive” each time.

For `CCCCCCNC(=O)NCC#Cc1ccc2c(=O)[nH]c(=O)n(CC=CCP(=O)(O)O)c2c1`, the inhibition in test [1] was found to be 31.8%. For the same compound, the inhibition result in test [2] and in test [3] was “inactive” throughout.

For `O=C(Cc1ccccc1)NCC#Cc1ccc2c(c1)c(=O)[nH]c(=O)n2CC=CCP(=O)(O)O`, the inhibition in test [1] turned out to be 0%. Also, the inhibition entry in test [2] and in test [3] was “inactive” in each case.

For `O=c1[nH]c(=O)n(CC=CCP(=O)(O)O)c2ccccc12`, the inhibition in test [1] is 15.8%. The inhibition result in test [2] and in test [3] was “inactive” throughout.

Consider `CCCCCCNC(=O)NCC#Cc1cn(CC=CCP(=O)(O)O)c(=O)[nH]c1=O`, for which the inhibition in test [1] came out at 0%. Moreover, the inhibition result in test [2] and in test [3] was “inactive” in each case.

In turn, `O=C1c2ccccc2C(=O)C(c2ccco2)C1O` (configuration not stated) came in with a Ki in test [4] of 28 nM.

In the case of `O=c1[nH]c(=O)n(CC=CCP(=O)(O)O)cc1Cc1ccccc1`, the inhibition in test [1] is 23.7%. Besides, the inhibition entry in test [2] and in test [3] was “inactive” in each case.

Turning to `Cc1ccc2c(c1)c(=O)[nH]c(=O)n2CC=CCP(=O)(O)O`, the inhibition in test [1] stood at 26.2%. The inhibition entry in test [2] and in test [3] was “inactive” each time.
